Test results: the RNAGym collection of RNA variant scans (doi:10.1101/gad.245936.114)
Fewer inactive variants are shown than the library holds.

B1: tRNA (parent)
chain: CUCUCGGUAGCCAAGUUGGUUUAAGGCGCAAGACUUUAAUUUAUCACUACGAAAUCUUGAGAUCGGGCGUUCGACUCGCCCCCGGGAGAUUUUUUCCUCGAGCAA

Variants of: B1
Assay: nonsense suppression (GFP-seq) (ratio to wild type); higher = more function; SUP4oc tRNA, yeast GFP reporter sort-seq
Outline: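 Sorted GFP/RFP bins of yeast were each Illumina-sequenced with a phred ≥30 cutoff; the cells held a genome-integrated ochre-suppressor tRNA variant from a library with ~3% random mutations, a galactose-driven GFP ochre reporter, and RFP. Culture was in raffinose/galactose medium containing 80 mg/L adenine. Nonsense suppression, termed GFPSEQ, is the median GFP/RFP of the bins weighted by each variant's estimated cell share per bin, relative to the unmutated parent tRNA, for variants reaching ≥100 reads and ≥30 cells.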
In the case of U16G A30G C64G, the nonsense suppression is reported as ≤ 0.026.
Variant U16C C81U has a nonsense suppression of 1.16.
With U16C C81G the nonsense suppression was ≤ 0.026.
For U17G A23C, the nonsense suppression was ≤ 0.026.
With G19A A31G the nonsense suppression was 0.0307.
Work on U17C A87G yielded a nonsense suppression of 0.226.
Variant U16C G61U G73A has a nonsense suppression of 0.438.
G18U U20C U76G showed a nonsense suppression of 0.264.
In the case of U17C G28A, the nonsense suppression is reported as 1.09.
For U16C U21A U22G, the nonsense suppression was 0.861.
For U16A C34G U63C C77G G86C, the nonsense suppression was ≤ 0.026.
Work on U17C C83U yielded a nonsense suppression of 0.191.
U20A A31G showed a nonsense suppression of 0.461.
In the case of U16A G78U, the nonsense suppression is reported as 0.188.
Variant U16C C68U has a nonsense suppression of 1.03.
With U17C U21G the nonsense suppression was 0.801.
U16G G25C showed a nonsense suppression of 0.2.
Work on U16G A23G yielded a nonsense suppression of 0.129.
For U16G G85C, the nonsense suppression was 0.0285.
Work on U16G G85U yielded a nonsense suppression of 1.06.
Variant U16A U17G has a nonsense suppression of 1.16.
With U16A C82U the nonsense suppression was 0.886.
With U17C C72G the nonsense suppression was ≤ 0.026.
In the case of G18A G25U G67C, the nonsense suppression is reported as ≤ 0.026.
In the case of U20A U57A, the nonsense suppression is reported as ≤ 0.026.
U17C G28A G61C gave a nonsense suppression of 0.716.
U20A G73C gave a nonsense suppression of 0.0366.
For U16A G65A G66A, the nonsense suppression was ≤ 0.026.
With U16G C82G the nonsense suppression was ≤ 0.026.
In the case of U17A G28A G85A, the nonsense suppression is reported as 1.02.
In the case of U16G A30C A31G U55A U57A, the nonsense suppression is reported as ≤ 0.026.
With U17C A62G U70C the nonsense suppression was ≤ 0.026.
With U17G A24C the nonsense suppression was 0.653.
With U17G A24U the nonsense suppression was 0.159.
For G19C U22C C68U, the nonsense suppression was ≤ 0.026.
For U16G U76G G86C, the nonsense suppression was ≤ 0.026.
For U17C C75A G88A, the nonsense suppression was ≤ 0.026.
In the case of U16C U63C C79U, the nonsense suppression is reported as 0.0784.
G18A A87G showed a nonsense suppression of 0.036.
For G18C G61A, the nonsense suppression was ≤ 0.026.
In the case of G15U C29U, the nonsense suppression is reported as ≤ 0.026.
G18U U55C gave a nonsense suppression of 0.0402.
Work on U16C A54C yielded a nonsense suppression of 1.22.
With G19A A23C G85U the nonsense suppression was ≤ 0.026.
In the case of G19U G26C U57C, the nonsense suppression is reported as ≤ 0.026.
For U17G G66U G69A, the nonsense suppression was ≤ 0.026.
U16G gave a nonsense suppression of 1.
U16C showed a nonsense suppression of 0.862.
Work on U16A yielded a nonsense suppression of 1.
U17G A54U gave a nonsense suppression of 1.16.
U17G A54C gave a nonsense suppression of 0.64.
U17C U20G gave a nonsense suppression of 1.25.
U17C A62C gave a nonsense suppression of 0.734.
With G15C G69U G73C the nonsense suppression was ≤ 0.026.
For G19U G67U, the nonsense suppression was ≤ 0.026.
For U16C C83U, the nonsense suppression was 0.5.
For U16C G32A G59A C82G, the nonsense suppression was ≤ 0.026.
With G18C A54C G84U the nonsense suppression was ≤ 0.026.
For U16C A23G G28U, the nonsense suppression was ≤ 0.026.
For U17G A33U U63C G65C, the nonsense suppression was ≤ 0.026.
With U20A U55C C82G the nonsense suppression was ≤ 0.026.
In the case of G15C G26U U57C G78C, the nonsense suppression is reported as ≤ 0.026.
In the case of U20A A24U U63A, the nonsense suppression is reported as ≤ 0.026.
In the case of U16G C27G, the nonsense suppression is reported as ≤ 0.026.
U16C C27U showed a nonsense suppression of 0.137.
Variant U20A U63A has a nonsense suppression of 0.187.
Variant U17A C29U has a nonsense suppression of 1.15.
Work on U16A U20G yielded a nonsense suppression of 1.11.
U16A U20C showed a nonsense suppression of 0.193.
With G19A A54G G67A the nonsense suppression was ≤ 0.026.
U16G C79U gave a nonsense suppression of 0.852.
In the case of G19A U63G, the nonsense suppression is reported as 0.143.
For G18U U76C G86U, the nonsense suppression was ≤ 0.026.
In the case of U16A A31G G86U, the nonsense suppression is reported as ≤ 0.026.
Work on U17A U21A yielded a nonsense suppression of 0.966.
For U16A A62G U76G, the nonsense suppression was ≤ 0.026.
For U17C U76C, the nonsense suppression was 1.09.
In the case of U17G G32U U55A U57C U76C, the nonsense suppression is reported as ≤ 0.026.
Variant U17C G28C C75G has a nonsense suppression of 1.02.
With G15U U21A U55G the nonsense suppression was ≤ 0.026.
In the case of G18A U20G, the nonsense suppression is reported as 0.905.
U16A U21G gave a nonsense suppression of 0.752.
With U17A A54G G85U the nonsense suppression was ≤ 0.026.
For U16C C83G G86A A87G, the nonsense suppression was ≤ 0.026.
For U16C G28A, the nonsense suppression was 1.06.
For U17C G28C A54U, the nonsense suppression was 0.219.
Work on G15U U20C yielded a nonsense suppression of 0.0275.
With U17A G18U the nonsense suppression was ≤ 0.026.
G18A A30U showed a nonsense suppression of 0.0262.
In the case of G18A A30G, the nonsense suppression is reported as 0.0263.
For U17A A23C U71C, the nonsense suppression was ≤ 0.026.
Variant U16G A54U has a nonsense suppression of 1.18.
With G19U A24G A87G the nonsense suppression was ≤ 0.026.
For U16C A60G G86C, the nonsense suppression was ≤ 0.026.
U16A A54U gave a nonsense suppression of 1.06.
U16G U63A gave a nonsense suppression of 1.09.
In the case of U17G A30G, the nonsense suppression is reported as 0.397.
Work on U17G A30U yielded a nonsense suppression of 0.0613.
In the case of G19C A23C C56G G85U, the nonsense suppression is reported as ≤ 0.026.
For U17G A54G U57C, the nonsense suppression was ≤ 0.026.
With U16A G19C U70G C72G the nonsense suppression was ≤ 0.026.
For G15C G67A, the nonsense suppression was ≤ 0.026.
With U17A U20G G32A G61A C80U the nonsense suppression was ≤ 0.026.
U20A A87G showed a nonsense suppression of 0.226.
In the case of G19C U71C, the nonsense suppression is reported as ≤ 0.026.
With U17C G88U the nonsense suppression was ≤ 0.026.
For G19C C27G A30U U55C, the nonsense suppression was ≤ 0.026.
Variant U16G U22A has a nonsense suppression of 0.872.
Variant U16G A60G has a nonsense suppression of 0.39.
In the case of G15C G28U A62C G86C, the nonsense suppression is reported as ≤ 0.026.
For U17C G61C, the nonsense suppression was 0.769.
For U17C G61A, the nonsense suppression was 0.235.
Work on U17A A30G yielded a nonsense suppression of 0.369.
U16C A31G showed a nonsense suppression of 1.07.
U17C A60G showed a nonsense suppression of 0.411.
Work on U17C A60C yielded a nonsense suppression of 0.196.
In the case of G18C G19A G66A, the nonsense suppression is reported as ≤ 0.026.
For U17G C68A G69U, the nonsense suppression was ≤ 0.026.
Variant U16A G28A has a nonsense suppression of 1.11.
In the case of U17C G28U A30C, the nonsense suppression is reported as ≤ 0.026.
U16A A60G gave a nonsense suppression of 0.247.
With U17G C75U A87G the nonsense suppression was 0.77.
U16G G78C gave a nonsense suppression of 0.113.
With U16C C82A G85A the nonsense suppression was ≤ 0.026.
For U17C U35G G61C U76C, the nonsense suppression was ≤ 0.026.
With U17A C34U A74U the nonsense suppression was ≤ 0.026.
For U16G A54C C81U, the nonsense suppression was 0.0601.
With U16C U63C the nonsense suppression was 1.11.
Variant U20A G61U has a nonsense suppression of 0.217.
In the case of U20A G61C, the nonsense suppression is reported as 0.0711.
In the case of G19U G25A A31G U35G C64G, the nonsense suppression is reported as ≤ 0.026.
Variant U17A U63A U76C has a nonsense suppression of 0.155.
U16G A31G gave a nonsense suppression of 1.15.
Work on U17G A54U G61C yielded a nonsense suppression of 0.162.
In the case of U16G G67A, the nonsense suppression is reported as 0.178.
In the case of U16C U22C G61C, the nonsense suppression is reported as 0.207.
For U17A A33G, the nonsense suppression was 0.104.
For U17A A23U G84A, the nonsense suppression was ≤ 0.026.
With G15U U70G the nonsense suppression was ≤ 0.026.
For G15U U16A G59C G66C U70A C82G, the nonsense suppression was ≤ 0.026.
With U16A G18U A24C U58G the nonsense suppression was ≤ 0.026.
Variant U20A G28A has a nonsense suppression of 0.813.
Work on U20A G28C yielded a nonsense suppression of 0.182.
In the case of U20A A54U U76C, the nonsense suppression is reported as 0.24.
U17G U21G G61U gave a nonsense suppression of 0.0263.
U17C gave a nonsense suppression of 1.05.
U17A showed a nonsense suppression of 0.937.
U17G showed a nonsense suppression of 0.999.
With U16C U76A A89U the nonsense suppression was ≤ 0.026.
For G19U U55G, the nonsense suppression was ≤ 0.026.
Variant U16C U55C has a nonsense suppression of 0.769.
Work on U17A G78A yielded a nonsense suppression of 0.449.
U17A G78U showed a nonsense suppression of 0.186.
Work on U16A A33G yielded a nonsense suppression of 0.0423.
In the case of U17C C29G, the nonsense suppression is reported as ≤ 0.026.
U17C G73A gave a nonsense suppression of 0.899.
With U17C C29A G65A C72U C77U the nonsense suppression was ≤ 0.026.
In the case of G15C U22G A23C, the nonsense suppression is reported as ≤ 0.026.
With U16G U57A C64U G66U G69A the nonsense suppression was ≤ 0.026.
With G18U C83A the nonsense suppression was ≤ 0.026.
Work on U16C G61A U63A yielded a nonsense suppression of 0.186.
U17C A24G showed a nonsense suppression of 0.0323.
In the case of U17C A24C, the nonsense suppression is reported as 0.276.
Work on U16G U21C yielded a nonsense suppression of 0.905.
With U16G U21G the nonsense suppression was 1.1.
For U17C A30U, the nonsense suppression was 0.16.
Variant U17C A30G has a nonsense suppression of 0.326.
